Assay results taken from ChEMBL document CHEMBL4765238, “Structure-Based Discovery and Optimization of Benzo[ d]isoxazole Derivatives as Potent and Selective BET Inhibitors for Potential Treatment of Castration-Resistant Prostate Cancer (CRPC)” (J Med Chem, 2018).

Legend:
[1] = biological target: T1, Bromodomain-containing protein 4 (Homo sapiens, UniProt O60885); test: Inhibition of HYSGRGK(Ac)GGK(Ac)GLGK(Ac)GGAK(Ac)RHRK(Biotin)-OH binding to recombinant human His6-tagged BRD4 bromodomain 1 (N44 to E168 residues) expressed in Escherichia coli BL21 (DE3) cells measured after 2 hrs by Alphascreen assay
[2] = biological target: T1, Bromodomain-containing protein 4; test: Binding affinity to human recombinant His6-tagged BRD4 bromodomain 1 (N44 to E168 residues) expressed in Escherichia coli BL21 (DE3) cells assessed as dissociation constant incubated for 1 hr by isothermal titration calorimetry
[3] = biological target: T1, Bromodomain-containing protein 4; test: Binding affinity to human recombinant His6-tagged BRD4 bromodomain 1 (N44 to E168 residues) expressed in Escherichia coli BL21 (DE3) cells assessed as change in melting temperature at 200 uM incubated for 30 mins by SYPRO orange dye based thermal shift assay
In short: (§1)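 Thermal shift assay measuring change in melting temperature of each isolated bromodomain module in the presence of compound versus without.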

[4] = biological target: T1, Bromodomain-containing protein 4; test: Binding affinity to human recombinant His6-tagged BRD4 bromodomain 1 (N44 to E168 residues) expressed in Escherichia coli BL21 (DE3) cells assessed as gibbs free energy change incubated for 1 hr by isothermal titration calorimetry
[5] = biological target: Bromodomain-containing protein 3 (Homo sapiens) (UniProt Q15059); test: Binding affinity to human recombinant His6-tagged BRD3 bromodomain 1 (P24 to E144 residues) expressed in Escherichia coli BL21 (DE3) cells assessed as change in melting temperature at 200 uM incubated for 30 mins by SYPRO orange dye based thermal shift assay; in short: as §1
Bromodomain-containing protein 3 (Homo sapiens), sequence (Q15059 2-726 limits assumed): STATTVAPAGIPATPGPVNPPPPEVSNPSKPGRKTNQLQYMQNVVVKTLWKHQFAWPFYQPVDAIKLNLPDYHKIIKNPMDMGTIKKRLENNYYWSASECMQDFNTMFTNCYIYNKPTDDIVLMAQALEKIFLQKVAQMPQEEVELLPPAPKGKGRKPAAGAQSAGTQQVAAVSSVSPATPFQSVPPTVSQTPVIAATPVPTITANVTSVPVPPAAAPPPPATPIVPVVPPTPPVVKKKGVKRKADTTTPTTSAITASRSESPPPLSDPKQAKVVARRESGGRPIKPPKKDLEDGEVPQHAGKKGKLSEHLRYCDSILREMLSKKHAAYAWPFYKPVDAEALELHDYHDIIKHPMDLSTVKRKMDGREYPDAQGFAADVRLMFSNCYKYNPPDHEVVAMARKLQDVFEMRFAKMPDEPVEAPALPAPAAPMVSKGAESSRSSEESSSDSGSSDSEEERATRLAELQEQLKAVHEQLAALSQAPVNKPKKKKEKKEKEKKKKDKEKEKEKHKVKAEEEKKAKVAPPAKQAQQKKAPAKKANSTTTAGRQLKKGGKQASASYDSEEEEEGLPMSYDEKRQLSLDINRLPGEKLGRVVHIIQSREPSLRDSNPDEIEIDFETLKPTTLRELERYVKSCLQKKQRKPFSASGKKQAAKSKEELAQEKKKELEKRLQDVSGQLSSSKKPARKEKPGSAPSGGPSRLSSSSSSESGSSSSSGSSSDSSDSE

[6] = biological target: Bromodomain adjacent to zinc finger domain protein 2B (Homo sapiens) (UniProt Q9UIF8); test: Binding affinity to human recombinant His6-tagged BAZ2B (S1858 to S1972 residues) expressed in Escherichia coli BL21 (DE3) cells assessed as change in melting temperature at 200 uM incubated for 30 mins by SYPRO orange dye based thermal shift assay; in short: as §1
Bromodomain adjacent to zinc finger domain protein 2B (Homo sapiens), sequence (Q9UIF8 whole entry, the tested form may be a part): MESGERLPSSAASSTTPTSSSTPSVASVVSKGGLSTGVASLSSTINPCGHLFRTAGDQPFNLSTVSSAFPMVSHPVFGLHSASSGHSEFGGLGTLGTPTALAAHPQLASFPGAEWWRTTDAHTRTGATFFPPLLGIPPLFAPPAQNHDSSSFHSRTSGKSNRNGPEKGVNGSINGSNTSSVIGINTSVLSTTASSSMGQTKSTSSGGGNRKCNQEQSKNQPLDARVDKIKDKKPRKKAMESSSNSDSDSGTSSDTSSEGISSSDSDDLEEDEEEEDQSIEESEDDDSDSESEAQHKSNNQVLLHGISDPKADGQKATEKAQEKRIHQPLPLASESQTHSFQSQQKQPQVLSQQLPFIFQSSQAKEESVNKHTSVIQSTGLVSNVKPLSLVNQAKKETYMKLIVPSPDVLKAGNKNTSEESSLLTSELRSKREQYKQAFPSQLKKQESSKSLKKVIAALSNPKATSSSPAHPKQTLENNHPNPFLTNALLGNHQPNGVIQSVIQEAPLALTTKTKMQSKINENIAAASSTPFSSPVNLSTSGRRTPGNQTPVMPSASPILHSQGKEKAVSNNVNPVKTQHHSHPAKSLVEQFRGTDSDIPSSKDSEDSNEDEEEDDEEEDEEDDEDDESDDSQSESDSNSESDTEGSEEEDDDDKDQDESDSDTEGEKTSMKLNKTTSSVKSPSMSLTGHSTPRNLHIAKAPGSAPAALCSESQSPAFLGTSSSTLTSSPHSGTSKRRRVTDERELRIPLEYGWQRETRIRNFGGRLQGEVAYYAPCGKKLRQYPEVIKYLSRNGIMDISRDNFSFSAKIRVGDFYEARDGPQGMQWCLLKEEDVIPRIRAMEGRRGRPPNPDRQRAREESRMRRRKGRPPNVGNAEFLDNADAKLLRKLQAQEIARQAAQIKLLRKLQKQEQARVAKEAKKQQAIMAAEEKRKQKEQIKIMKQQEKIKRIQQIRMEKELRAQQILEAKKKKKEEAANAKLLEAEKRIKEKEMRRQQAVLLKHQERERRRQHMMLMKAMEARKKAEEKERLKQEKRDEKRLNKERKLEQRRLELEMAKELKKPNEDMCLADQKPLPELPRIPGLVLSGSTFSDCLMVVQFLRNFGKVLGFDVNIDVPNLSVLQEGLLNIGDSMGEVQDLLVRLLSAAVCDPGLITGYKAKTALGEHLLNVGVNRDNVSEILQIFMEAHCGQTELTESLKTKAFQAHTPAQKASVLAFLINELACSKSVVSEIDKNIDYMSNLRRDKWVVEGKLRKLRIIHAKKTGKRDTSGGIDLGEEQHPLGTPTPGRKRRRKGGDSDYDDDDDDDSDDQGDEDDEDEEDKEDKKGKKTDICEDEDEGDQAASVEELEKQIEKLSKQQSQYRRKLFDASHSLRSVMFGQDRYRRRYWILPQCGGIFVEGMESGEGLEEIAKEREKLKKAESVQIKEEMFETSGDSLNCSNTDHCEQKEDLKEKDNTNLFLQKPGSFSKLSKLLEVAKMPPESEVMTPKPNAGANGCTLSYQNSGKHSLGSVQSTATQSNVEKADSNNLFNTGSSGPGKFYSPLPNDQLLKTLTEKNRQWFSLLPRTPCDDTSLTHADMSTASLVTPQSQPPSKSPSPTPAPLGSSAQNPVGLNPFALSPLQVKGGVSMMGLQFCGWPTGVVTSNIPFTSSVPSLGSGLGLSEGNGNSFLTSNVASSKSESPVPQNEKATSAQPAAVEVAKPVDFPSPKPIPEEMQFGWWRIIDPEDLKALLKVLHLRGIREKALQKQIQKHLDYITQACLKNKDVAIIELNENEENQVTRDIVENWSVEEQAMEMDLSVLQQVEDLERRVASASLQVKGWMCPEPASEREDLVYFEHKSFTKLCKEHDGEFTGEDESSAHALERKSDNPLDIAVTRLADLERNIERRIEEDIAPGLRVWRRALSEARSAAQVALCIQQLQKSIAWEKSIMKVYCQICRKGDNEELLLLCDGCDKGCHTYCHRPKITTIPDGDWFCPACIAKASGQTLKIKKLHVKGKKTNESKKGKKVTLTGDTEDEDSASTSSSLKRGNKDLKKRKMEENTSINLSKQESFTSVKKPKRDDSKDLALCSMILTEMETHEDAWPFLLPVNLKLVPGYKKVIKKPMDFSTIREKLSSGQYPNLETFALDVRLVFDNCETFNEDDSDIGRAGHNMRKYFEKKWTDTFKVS

[7] = biological target: T2, Bromodomain-containing protein 1 (Homo sapiens) (UniProt O95696); test: Binding affinity to human recombinant His6-tagged BRD1 (E556 to A688 residues) expressed in Escherichia coli BL21 (DE3) cells assessed as change in melting temperature at 200 uM incubated for 30 mins by SYPRO orange dye based thermal shift assay; in short: as §1
T2 sequence (whole entry): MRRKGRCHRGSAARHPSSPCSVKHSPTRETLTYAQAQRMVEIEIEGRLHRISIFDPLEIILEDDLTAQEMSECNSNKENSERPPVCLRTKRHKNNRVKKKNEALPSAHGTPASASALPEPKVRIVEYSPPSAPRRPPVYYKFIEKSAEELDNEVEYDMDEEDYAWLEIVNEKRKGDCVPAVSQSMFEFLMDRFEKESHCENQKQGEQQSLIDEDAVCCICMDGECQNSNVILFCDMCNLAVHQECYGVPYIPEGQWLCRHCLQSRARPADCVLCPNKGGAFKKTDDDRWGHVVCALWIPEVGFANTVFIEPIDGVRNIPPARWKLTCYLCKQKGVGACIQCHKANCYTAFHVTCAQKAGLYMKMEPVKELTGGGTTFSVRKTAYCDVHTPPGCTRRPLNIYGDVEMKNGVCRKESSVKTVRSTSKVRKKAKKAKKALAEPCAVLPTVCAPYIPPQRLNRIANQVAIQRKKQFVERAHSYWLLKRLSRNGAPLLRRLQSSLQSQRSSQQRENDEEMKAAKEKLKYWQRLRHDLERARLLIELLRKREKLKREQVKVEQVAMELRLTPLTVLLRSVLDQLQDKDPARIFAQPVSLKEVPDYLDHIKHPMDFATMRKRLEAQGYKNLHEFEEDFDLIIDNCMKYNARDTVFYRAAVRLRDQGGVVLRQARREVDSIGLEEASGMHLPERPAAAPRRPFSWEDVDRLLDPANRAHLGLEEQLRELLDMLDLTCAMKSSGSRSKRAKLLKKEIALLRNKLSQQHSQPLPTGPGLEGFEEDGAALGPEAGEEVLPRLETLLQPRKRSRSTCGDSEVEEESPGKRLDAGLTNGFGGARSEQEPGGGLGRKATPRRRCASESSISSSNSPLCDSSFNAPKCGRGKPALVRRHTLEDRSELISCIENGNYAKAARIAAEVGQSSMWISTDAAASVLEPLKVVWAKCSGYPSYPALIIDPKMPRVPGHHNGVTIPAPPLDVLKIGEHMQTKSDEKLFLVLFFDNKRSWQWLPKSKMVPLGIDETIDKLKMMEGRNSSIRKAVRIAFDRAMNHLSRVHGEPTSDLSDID

[8] = biological target: Histone acetyltransferase KAT2B (Homo sapiens) (UniProt Q92831); test: Binding affinity to human recombinant His6-tagged PCAF (G715 to D831 residues) expressed in Escherichia coli BL21 (DE3) cells assessed as change in melting temperature at 200 uM incubated for 30 mins by SYPRO orange dye based thermal shift assay; in short: as §1
Histone acetyltransferase KAT2B (Homo sapiens), sequence (Q92831 whole entry, looked up, the tested form may be a part): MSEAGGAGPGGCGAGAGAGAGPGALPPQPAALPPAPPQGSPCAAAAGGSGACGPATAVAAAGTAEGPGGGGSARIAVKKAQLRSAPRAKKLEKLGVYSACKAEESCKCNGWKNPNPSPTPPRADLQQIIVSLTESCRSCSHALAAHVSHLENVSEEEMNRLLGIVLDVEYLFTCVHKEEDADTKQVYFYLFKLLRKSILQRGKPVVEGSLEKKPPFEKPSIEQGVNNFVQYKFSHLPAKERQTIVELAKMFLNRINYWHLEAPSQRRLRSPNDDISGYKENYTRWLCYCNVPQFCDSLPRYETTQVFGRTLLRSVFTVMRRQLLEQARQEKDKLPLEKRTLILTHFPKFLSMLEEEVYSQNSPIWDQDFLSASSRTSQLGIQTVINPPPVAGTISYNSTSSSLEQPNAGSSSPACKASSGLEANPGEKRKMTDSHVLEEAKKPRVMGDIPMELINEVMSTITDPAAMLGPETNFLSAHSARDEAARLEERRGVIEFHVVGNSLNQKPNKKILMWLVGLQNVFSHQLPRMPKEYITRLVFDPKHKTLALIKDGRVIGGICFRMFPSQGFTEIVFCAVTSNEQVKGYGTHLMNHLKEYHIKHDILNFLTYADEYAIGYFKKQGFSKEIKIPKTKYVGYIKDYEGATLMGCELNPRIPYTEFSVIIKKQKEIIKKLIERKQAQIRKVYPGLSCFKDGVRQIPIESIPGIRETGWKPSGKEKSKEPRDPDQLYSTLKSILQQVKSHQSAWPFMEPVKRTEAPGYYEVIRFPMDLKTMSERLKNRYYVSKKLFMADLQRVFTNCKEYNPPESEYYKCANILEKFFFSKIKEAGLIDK

[9] = biological target: Histone-lysine N-methyltransferase ASH1L (Homo sapiens) (UniProt Q9NR48); test: Binding affinity to human recombinant His6-tagged ASH1L (E2433 to E2564 residues) expressed in Escherichia coli BL21 (DE3) cells assessed as change in melting temperature at 200 uM incubated for 30 mins by SYPRO orange dye based thermal shift assay; in short: as §1
[10] = biological target: Histone acetyltransferase p300 (Homo sapiens) (UniProt Q09472); test: Binding affinity to human recombinant His6-tagged EP300 (A1040 to G1161 residues) expressed in Escherichia coli BL21 (DE3) cells assessed as change in melting temperature at 200 uM incubated for 30 mins by SYPRO orange dye based thermal shift assay; in short: as §1
[11] = biological target: CREB-binding protein (Homo sapiens) (UniProt Q92793); test: Binding affinity to human recombinant His6-tagged CREBBP (R1081 to G1197 residues) expressed in Escherichia coli BL21 (DE3) cells assessed as change in melting temperature at 200 uM incubated for 30 mins by SYPRO orange dye based thermal shift assay; in short: as §1
LNCaP = test: Antiproliferative activity against AR-positive human LNCAP cells assessed as reduction in cell viability incubated for 96 hrs by cell-titer glo assay; assay type: functional, cell-based
In short: (§2)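 Prostate cancer cells treated across a concentration range; viability read by CellTiter-Glo luminescence; experiments in triplicate; IC50 derived from the dose–response curves.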

LNCaP C4-2B = test: Antiproliferative activity against AR-positive human C4-2B cells assessed as reduction in cell viability incubated for 96 hrs by cell-titer glo assay; assay type: functional, cell-based; in short: as §2
CWR22R = test: Antiproliferative activity against AR-positive human 22Rv1 cells assessed as reduction in cell viability incubated for 96 hrs by cell-titer glo assay; assay type: functional, cell-based; conditions: 22Rv1, 96 h; in short: as §2

IC50 [1] [nM] | Kd [2] [nM] | ΔTm [3] [°C] | deltaG [4] [kcal/mol] | ΔTm [5] [°C] | ΔTm [6] [°C] | ΔTm [7] [°C] | ΔTm [8] [°C] | ΔTm [9] [°C] | ΔTm [10] [°C] | ΔTm [11] [°C] | IC50 (LNCaP) [nM] | IC50 (LNCaP C4-2B) [nM] | Structure (SMILES) | IC50 (CWR22R) [nM]
130 | 82 | 9.8 | -9.7 | 8.1 | 0 | -0.1 | 2.7 | 0.3 | 2 | 1.4 | 1060 | 2620 | COc1cc2onc(C)c2cc1NS(=O)(=O)c1cc(Br)ccc1OC | 1500
150 | 164 | 9.2 | -9.3 | 6.5 | 0.3 | -0.4 | 2.6 | -0.1 | 2.3 | 2.1 | 6160 | 6430 | CNc1cc2onc(C)c2cc1NS(=O)(=O)c1cc(Br)ccc1OC | 6730
180 | 81 | 9.9 | -9.7 | 8.7 | -0.6 | 0.3 | -0.6 | -0.5 | 0.3 | 0.3 | 470 | 840 | Cc1noc2ccc(-c3nc4ccc(N5CCOC[C@@H]5C)cc4n3CC3CCCCC3)cc12 | 700
300 | 159 | 9.2 | -9.3 | 8.9 | -0.6 | 0 | -0.6 | -0.9 | -0.3 | 0 | 570 | 850 | Cc1noc2c(Br)cc(-c3nc4ccc(N5CCOCC5)cc4n3CC3CCCCC3)cc12 | 640
